Source: PubChem BioAssay (The Scripps Research Institute Molecular Screening Center)
OX1R antag-1 = OX1R (human) antagonism | 1.8% of 330,000 active | OX1R-expressing cells, FRET antagonist read-out | inhibition, % at 6.6 µM | O43613 | AID 485270; in the data active means inhibition mostly above about 38%, no sharp cut-off; inactive means mostly below about 40%;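 further: 0% = agonist challenge alone and 100% = reference antagonist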
CHO parental Ca = signal in parental CHO cells, OX1R antagonist counter-screen | parental CHO-K1, ATP-induced calcium, Fluo-8 fluorescence | inhibition, % at 5.6 µM | 0.63% of 330,000 active;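 active means inhibition above that plate's mean sample inhibition plus 3 SD, cut at about 26% in these data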;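 further: 0% = ATP-challenged DMSO wells and 100% = DMSO wells without ATP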
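Measured by: calcium-sensitive Fluo-8 fluorescence / Test system: CHO parental line / Controls: ATP-challenged DMSO wells low, unchallenged DMSO wells high / Measure: % inhibition / Compound: single nominal dose of 5.6 µM per compound / Replicates: single well per compound, no replicates / Reagent: ATP as calcium-mobilizing challenge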
TAAR1 agonist = human TAAR1 agonism; Q96RJ0; CHO RD-HGA16 TAAR1, Fluo-8 calcium fluorescence; vehicle wells 0%, saturating PEA agonist 100%; activation, % at 3 µM; 0.99% of 360,000 active; AID 624467;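 active means activation above the mean activation of all test compounds in the run plus 3 SD, cut at about 38% in these data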
Target sequence (Q96RJ0 whole entry, looked up): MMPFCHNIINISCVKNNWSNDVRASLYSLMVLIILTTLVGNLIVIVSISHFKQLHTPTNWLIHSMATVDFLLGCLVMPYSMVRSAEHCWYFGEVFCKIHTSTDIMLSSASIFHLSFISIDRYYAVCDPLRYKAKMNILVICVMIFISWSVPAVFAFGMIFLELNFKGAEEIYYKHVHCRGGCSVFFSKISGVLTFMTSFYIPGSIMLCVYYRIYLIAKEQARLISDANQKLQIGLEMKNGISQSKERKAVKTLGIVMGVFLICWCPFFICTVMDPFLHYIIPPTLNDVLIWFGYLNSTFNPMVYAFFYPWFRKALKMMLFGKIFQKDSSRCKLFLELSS
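test system = CHO RD-HGA16 cells carrying human TAAR1 plus Gα16 | schedule = 17-24 h seeding, 75 min 37 °C dye, 30 min RT | compound dosing = 3 µM single concentration | control set = DMSO and PEA EC100 | replicates = n 1 | signal = Fluo-8 fluorescence, 5 s baseline then 140 s kinetic read | measure = percent activation vs PEA EC100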
TAAR1 antag = human TAAR1 antagonism | Q96RJ0 | CHO RD-HGA16 TAAR1, Fluo-8 calcium fluorescence, antagonist | inhibition, % at 3 µM | 1.5% of 360,000 active | AID 624466;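 active means inhibition above a per-plate cutoff, the mean inhibition of test compounds on that plate plus 3 SD, cut at about 49% in these data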;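 further: 0% = DMSO plus EC80 beta-PEA response and 100% = DMSO alone without agonist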
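System: CHO RD-HGA16 cells bearing hTAAR1. Reagent: EC80 β-phenethylamine stimulus. Schedule: seeding 17-24 h prior, 75-min 37 °C, 30-min RT dye loading. Signal: Fluo-8 intracellular calcium dye fluorescence, real-time kinetic reads. Read-out: % inhibition from peak post-agonist over basal fluorescence ratio. Benchmarks: vehicle wells and EC80 agonist wells. Replicates: n of 1.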
GPR7 antag = blocks human GPR7 receptor signaling | P48145 | GPR7-expressing cells, fluorescence antagonist assay | AID 1861 | 1.1% of 290,000 active | inhibition, % at 4.4 µM; in the data active means inhibition above about 16%, passing the limit was not always enough;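 further: cells stimulated with the agonist NPW; 0% = agonist with vehicle and 100% = vehicle without agonist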
Target sequence (P48145 whole entry, looked up): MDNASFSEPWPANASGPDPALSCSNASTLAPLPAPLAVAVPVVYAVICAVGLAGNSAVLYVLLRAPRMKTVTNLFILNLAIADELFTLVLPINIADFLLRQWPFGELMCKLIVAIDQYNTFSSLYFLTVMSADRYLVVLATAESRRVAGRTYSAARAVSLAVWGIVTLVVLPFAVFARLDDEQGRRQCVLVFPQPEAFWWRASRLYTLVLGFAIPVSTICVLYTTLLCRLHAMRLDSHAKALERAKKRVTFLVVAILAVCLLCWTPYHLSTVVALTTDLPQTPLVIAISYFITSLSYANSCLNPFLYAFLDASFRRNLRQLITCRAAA
OX1R antag-2 = blocks the human orexin 1 receptor; O43613; CHO/OX1R cells, Fluo-8 calcium fluorescence, orexin A; inhibition, % at 5 µM; 0.43% of 330,000 active;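 active means inhibition above its plate's threshold, mean inhibition of all tested compounds on the plate plus 3 SD, cut at about 37% in these data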;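 further: 0% = orexin A challenge wells and 100% = SB-334867-A antagonist wells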
* hit, by the source's call; / = no result given; ! = a repeat was not active. Most compounds without a hit are left out; they make up all but 4.6% or so of the library.

SMILES	OX1R antag-1	CHO parental Ca	TAAR1 agonist	TAAR1 antag	GPR7 antag	OX1R antag-2
CN(C)S(=O)(=O)N(CC(=O)N1CCC(Cc2ccccc2)CC1)c1ccccc1	28	-11	5	14	-5	-16
CN(Cc1nc2ccccc2c(=O)[nH]1)C(=O)c1cc(-c2ccc(Br)cc2)nc2ccccc12	/	/	3	50*	/	/
O=C(NNS(=O)(=O)c1ccc(F)cc1F)C1Cc2c(ccc3ccccc23)O1 (centres undefined)	27	42*	4	5	-13	51*
CC(=O)Nc1ccc(NC(=O)C(C)OC(=O)CCCN2C(=O)c3cccc4cccc(c34)C2=O)cc1 (centres undefined)	74*	-24	10	-1	/	-4
O=C(Nc1ccc(NC(=O)c2cccc([N+](=O)[O-])c2)cc1)c1cccc([N+](=O)[O-])c1	0	-8	6	20	-10	-30
COc1ccc2oc(C(=O)c3ccccc3)c(N)c2c1	64*	-11	6	-5	6	26
COc1ccc(F)cc1C(=O)C1CCCN(Cc2cccn2-c2ccccn2)C1 (centres undefined)	8	-27	5	9	19*	-18
NC(=O)NOCc1ccc(Cl)cc1Cl	8	-11	0	-18	-5	8
O=Cc1ccc([B-](F)(F)F)o1	/	/	5	-5	/	/
Cc1ccccc1OCCCCn1cnc2ccccc21	13	50*	10	7	16	0
CCOC(=O)c1cnc2sc3c(n2c1=O)CCCC3	58	43*	-1	2	23	35
COC(=O)C1=C(C)N(Cc2ccccc2C(F)(F)F)C(=NCc2cc(OC)c(OC)c(OC)c2)NC1c1ccccc1 (centres undefined)	/	/	11	-7	/	/
Cc1cc2c(nc1C)CCCN2S(=O)(=O)c1cccs1	/	/	0	-16	/	/
CCOC(=O)c1ccc(N2CCN(c3ccccc3F)CC2)c(NC(=O)Nc2ccccc2)c1	9	39*	8	48	19	18
CSCCC(NC(=O)c1ccc([N+](=O)[O-])cc1Cl)C(=O)OCC(=O)NC1CCCC(C)C1C (centres undefined)	17	-22	6	13	3	-10
NC(=O)N=Nc1c2[nH]c3ccccc3nc-2c2ccccc12	71*	-11	23	44	-19	-4
CN1CCN(c2ccccc2NC(=O)c2ccc(-c3cccc([N+](=O)[O-])c3)o2)CC1	16	-12	7	27	-5	-27
COc1ccc(NC(=O)CC(C)c2ccccc2)cc1S(=O)(=O)N1CCOCC1 (centres undefined)	4	-16	10	-10	/	-18
Cc1ccc2nc(N(CCCN(C)C)C(=O)c3ccc4c(c3)CCCC4)sc2c1	-1	0	38*	20	9	-4
CCCc1c(-c2cccc(F)c2)ncn1CCc1ccccc1OC	/	/	19	13	/	/
O=C1c2cccnc2-c2ncccc21	54*	-2	1	1	-12	-9
O=C(N/N=C/c1sc(N2CCOCC2)nc1-c1ccccc1)c1ccc(O)cc1	16	-14	2	22	8	-7
Cc1ccc(CN(c2ccc(C(=O)NCc3ccccn3)cc2)S(C)(=O)=O)cc1	20	-7	38*	17	5	-6
CC(C)(C)[C@@H]1COC(=O)[C@@H](Cc2ccc(F)cc2)CC/C=C\C[C@@H](CC(=O)N(CCO)Cc2ccccc2)C(=O)N1	10	-9	9	5	/	-23
O=C(CSc1cccc(C(F)(F)F)c1)Nc1nnc(C2CC2)s1	3	5	3	-24	/	9
SMILES	OX1R antag-1	CHO parental Ca	TAAR1 agonist	TAAR1 antag	GPR7 antag	OX1R antag-2
CNc1nc(NCCCN2CCCC2=O)c2sccc2n1	/	/	26	17	/	/
Nc1ncccc1OCc1ccc(Br)cc1	35	-6	3	-2	-4	-20
O=C(N[C@H](C(=O)N1CCC[C@H]1C(=O)NC1CCCC1)c1ccccc1)c1ccccc1	/	/	1	-1	/	/
O=C(CCl)Nc1ncc(S(=O)(=O)c2ccc([N+](=O)[O-])cc2)s1	24	-9	3	-7	/	8
COc1ccc(-c2nnc(SCC(=O)Nc3c(Cl)cc(Cl)cc3C(=O)O)o2)cc1	12	-7	3	-10	/	-13
Cn1c(CO)cnc1SCc1ccc([N+](=O)[O-])cc1	73*	-4	-1	1	-3	-9
Cc1cc(Cl)ccc1OCC(=O)Nc1ccccc1NS(=O)(=O)c1cccs1	41*	14	2	11	-13	-8
O=C(COC(=O)CSc1ccc(F)cc1)NNC(=O)c1ccc([N+](=O)[O-])cc1	59*	-2	1	-3	/	3
CC(C)(C)C(=O)c1c(N)[nH]c(C(=O)c2ccccc2)c1-c1ccccc1	/	/	9	-8	/	/
Cc1ccccc1CS(=O)(=O)c1nnc([C@H](Cc2ccccc2)NC(=O)OC(C)(C)C)o1	1	51*	2	23	0	34
O=[N+]([O-])c1ccc2nc(NN=Cc3ccc(O)cc3)sc2c1	/	/	12	51*	/	/
CCCOc1cccc(-c2cc(C(=O)N/N=C/c3cccnc3)c3ccccc3n2)c1	/	/	4	54*	-17	/
Cc1ccc(-c2cc(-c3ccc(C)cc3O)[nH]n2)cc1	10	-16	5	-3	-15	-31
OCC[C@@H]1C[C@@H](O)[C@H](O)[C@@]2(CCCCO2)O1	19	1	1	12	/	1
CCc1cc(=O)oc2c(C)c(OCC(=O)NCC3CCC(C(=O)O)CC3)ccc12 (centres undefined)	6	1	0	-2	-9	1
COc1ccc(S(=O)(=O)c2nnn(-c3cccc(Cl)c3)c2N)cc1	18	2	46*	4	20*	11
COc1ccc(OCC(=O)OC(C)CN2CCOCC2)cc1 (centres undefined)	28	4	1	14	18*	-6
CC(=O)N1CCN(c2ccccc2NC(=O)COc2ccccc2C)CC1	8	-18	4	28	14	-25
CC(=O)Nc1ccc(OCC(O)Cn2c3ccccc3c3ccccc32)cc1 (centres undefined)	12	-4	22	-8	7	5
